For data set [1], the species on record is Mus musculus. The experiment in a line: Selectivity ratio of Ki for CB1 receptor in CD1 mouse brain membrane without cerebellum to Ki for CB2 receptor in CD1 mouse spleen membrane. The class given is cell membranes.
For data set [2], the target named is Cannabinoid receptor 1 (Mus musculus) (UniProt P47746). Put plainly: Neutral antagonist activity at CB1 receptor in albino CD1 mouse vas deferens assessed as rightward shift in WIN 55,212-2 concentration response curve for electrically evoked contractions at 0.1 to 10 uM treated 20 mins before first addition of WIN 55,212-2. A digest of the protocol: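 Vas deferens from male albino CD1 mice, electrically stimulated as for twitch studies, in Krebs-Henseleit at 37 °C. Compound at a fixed concentration (0.1, 1 or 10 μM; DMSO ≤0.1%) was added 20 min before cumulative WIN 55,212-2. Inhibition of twitches was expressed as percentage of the pre-WIN amplitude; mean ± SEM.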
Chain of Cannabinoid receptor 1 (Mus musculus) (P47746 whole entry): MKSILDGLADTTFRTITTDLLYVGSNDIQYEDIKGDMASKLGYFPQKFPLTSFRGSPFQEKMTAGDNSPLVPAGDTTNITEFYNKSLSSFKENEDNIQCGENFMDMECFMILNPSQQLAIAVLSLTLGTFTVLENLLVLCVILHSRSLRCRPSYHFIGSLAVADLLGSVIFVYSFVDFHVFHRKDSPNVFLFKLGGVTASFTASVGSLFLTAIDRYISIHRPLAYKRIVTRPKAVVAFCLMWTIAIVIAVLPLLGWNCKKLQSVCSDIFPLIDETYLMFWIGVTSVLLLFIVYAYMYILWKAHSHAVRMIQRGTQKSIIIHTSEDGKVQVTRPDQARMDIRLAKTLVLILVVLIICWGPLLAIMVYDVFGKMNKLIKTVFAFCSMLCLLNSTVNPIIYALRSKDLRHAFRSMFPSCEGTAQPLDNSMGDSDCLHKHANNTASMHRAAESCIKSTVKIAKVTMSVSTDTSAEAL

The target is the same in data set [3]. Put plainly: Agonist activity at CB1 receptor in mouse N1E-115 cells assessed as increase in ERK1/2 phosphorylation after 10 mins by Western blot analysis. The class given is cell-based. The essentials:
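N1E-115 cells were grown in high-glucose DMEM with 10% FBS at 37 °C, 5% CO2. They were exposed for 10 min to compounds in D-PBS with 1% DMSO, then lysed at 4 °C. P-ERK 1/2 was measured by western blot at 40 µg total protein and expressed as percentage of vehicle. Five independent experiments; one-way ANOVA.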

The target of the next data set is Cannabinoid receptor 1 (Mus musculus, UniProt P47746). The experiment in a line: Displacement of [3H]CP55940 from CB1 receptor in CD1 mouse brain membrane without cerebellum by liquid scintillation counting analysis. The class given is cell membranes. (Loss of bound radioactivity is the signal in a displacement assay; it reports binding, not function.)
Chain of Cannabinoid receptor 1 (P47746 whole entry): as above
Data set [4] has as its target Cannabinoid receptor 1 (Mus musculus) (UniProt P47746). The experiment in a line: Intrinsic activity at CB1 receptor in albino CD1 mouse vas deferens assessed as increase in amplitude of electrically evoked contractions at 0.1 to 100 uM. A digest of the protocol:
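Vas deferens from male albino CD1 mice (30-40 g) was held at 0.5 g tension in Krebs-Henseleit at 37 °C, gassed with 95% O2/5% CO2. Twitches were evoked by 0.5-s trains of three 0.5-ms pulses at 110% maximal voltage, 0.1 Hz. Compounds (DMSO ≤0.1%) were added once responses were reproducible. Contraction amplitude was compared with control; mean ± SEM, n=5; ANOVA with Bonferroni test.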

For the next data set, the target named is Cannabinoid receptor 2 (Mus musculus, UniProt P47936). The experiment in a line: Displacement of [3H]CP55940 from CB2 receptor in CD1 mouse spleen membrane by liquid scintillation counting analysis. The class given is cell membranes.
Chain of Cannabinoid receptor 2 (P47936 whole entry): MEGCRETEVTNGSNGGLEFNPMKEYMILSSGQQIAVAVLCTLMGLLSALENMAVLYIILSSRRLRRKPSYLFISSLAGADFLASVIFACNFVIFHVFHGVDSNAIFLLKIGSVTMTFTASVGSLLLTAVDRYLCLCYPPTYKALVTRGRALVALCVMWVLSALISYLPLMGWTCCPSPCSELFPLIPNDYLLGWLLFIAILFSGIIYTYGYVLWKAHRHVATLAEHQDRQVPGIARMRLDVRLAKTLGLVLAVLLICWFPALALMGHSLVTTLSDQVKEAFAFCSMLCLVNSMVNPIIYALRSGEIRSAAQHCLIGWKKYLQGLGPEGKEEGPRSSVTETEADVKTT
Data set [5] addresses Cannabinoid receptor 1 (Mus musculus) (UniProt P47746). Put plainly: Neutral antagonist activity at CB1 receptor in mouse N1E-115 cells assessed as inhibition of WIN 55,212-2-induced ERK1/2 phosphorylation at 1 uM treated 5 mins prior to WIN 55,212-2 challenge by Western blot analysis. In kind it is cell-based. A digest of the protocol: (§1)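 N1E-115 cells were pretreated for 5 min with compound (0.1-1.0 μM; dissolved in D-PBS with 1% DMSO), then exposed for 10 min to WIN55,212-2 (25 nM). Lysates (40 µg total protein) were western blotted for P-ERK 1/2 and expressed as percentage of vehicle. Five independent experiments; one-way ANOVA.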
Background: A western blot detects proteins with antibodies after separation by electrophoresis.

Data set [6] concerns Mus musculus. The experiment in a line: Increase in food intake in fasted C57Bl6/J mouse at 3 to 10 mg/kg, ip administered 15 mins prior to food presentation measured after 3 hrs. In kind it is functional, organism-based.
In data set [7] the test system is Mus musculus. Put plainly: Toxicity in C57Bl6/J mouse assessed as mortality at 20 mg/kg, ip. The class given is organism-based. Also noted: dose 20 mg/kg, route intraperitoneal. The conditions noted are these: in vivo. The essentials:
(§2)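 Fasted C57Bl6/J mice from the food-intake test were given 20 mg/kg ip in saline with Tween 80 and ethanol (each 2.5 wt%).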

The target in data set [8] is Cannabinoid receptor 1 (Mus musculus) (UniProt P47746). The conditions noted are these: N1E-115, 1 uM.
Data set [9] has as its system Mus musculus. Put plainly: Toxicity in C57Bl6/J mouse assessed as locomotion blockage at 20 mg/kg, ip. The class given is organism-based. Set-up: dose 20 mg/kg, route intraperitoneal. The following applies: in vivo. The essentials:
as §2

The subject of data set [10] is Mus musculus. Put plainly: Reduction of food intake in fasted C57Bl6/J mouse at 3 to 10 mg/kg, ip administered 15 mins prior to food presentation measured after 1 hr. In kind it is functional, organism-based. A digest of the protocol: (§3)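 Male-unspecified C57Bl6/J mice (20-25 g) were housed singly on a reverse light-dark cycle and fasted 18 h. Compounds in saline with 2.5% Tween 80 and 2.5% ethanol, or vehicle, were given ip; food was presented 15 min later. Intake was recorded over 3 h. Mean ± SEM; two-way ANOVA with Bonferroni test.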

For data set [11], the target named is Cannabinoid receptor 1 (Homo sapiens) (UniProt P21554). The experiment in a line: Intrinsic activity at human recombinant CB1 receptor transfected in CHO cells assessed as effect on [35S]GTPgammaS binding up to 0.1 uM after 1 hr by liquid scintillation spectrometry. The class given is functional, cell-based. The essentials: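 […] used CHO cells expressing human recombinant CB1, incubated with [³⁵S]GTPγS and a range of compound concentrations alone for 1 h at 37 °C. The reaction was stopped with ice-cold Tris/BSA, filtered on glass-fibre filters and read by liquid scintillation spectrometry. Data are percentage stimulation over basal, mean ± SEM of five experiments.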
Chain of Cannabinoid receptor 1 (Homo sapiens) (P21554 whole entry): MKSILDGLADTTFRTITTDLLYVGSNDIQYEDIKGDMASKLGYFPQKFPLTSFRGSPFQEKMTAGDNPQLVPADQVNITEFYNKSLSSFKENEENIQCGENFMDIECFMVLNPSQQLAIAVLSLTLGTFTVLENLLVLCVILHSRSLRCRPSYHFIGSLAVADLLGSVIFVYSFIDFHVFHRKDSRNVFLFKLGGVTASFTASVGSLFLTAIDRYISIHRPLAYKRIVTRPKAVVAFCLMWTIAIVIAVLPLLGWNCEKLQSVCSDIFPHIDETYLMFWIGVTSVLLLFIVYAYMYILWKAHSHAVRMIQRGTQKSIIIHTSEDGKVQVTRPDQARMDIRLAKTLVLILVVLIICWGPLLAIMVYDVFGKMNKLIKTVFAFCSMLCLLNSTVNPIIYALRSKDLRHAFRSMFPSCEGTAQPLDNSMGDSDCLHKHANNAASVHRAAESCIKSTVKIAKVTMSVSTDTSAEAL
In general terms: GTPγS is a poorly hydrolysed GTP analogue; its binding reports G protein activation.

For data set [12], the system named is Mus musculus. Put plainly: Reduction of food intake in fasted C57Bl6/J mouse at 10 to 20 mg/kg, ip administered 15 mins prior to food presentation measured after 1 to 3 hrs. In kind it is functional, organism-based. A digest of the protocol:
as §3

For data set [13], the system named is Mus musculus. The experiment in a line: Toxicity in C57Bl6/J mouse assessed as observable adverse events at 20 mg/kg, ip. The class given is organism-based. Also noted: dose 20 mg/kg, route intraperitoneal. The following applies: in vivo.
Data set [14] deals with Mus musculus. The experiment in a line: Reduction of food intake in fasted C57Bl6/J mouse at 10 to 20 mg/kg, ip administered 15 mins prior to food presentation measured after 2 to 3 hrs. In kind it is functional, organism-based. A digest of the protocol:
as §3

For data set [15], the target named is Cannabinoid receptor 1 (Mus musculus) (UniProt P47746). The experiment in a line: Neutral antagonist activity at CB1 receptor in mouse N1E-115 cells assessed as inhibition of WIN 55,212-2-induced ERK1/2 phosphorylation at 125 to 500 nM treated 5 mins prior to WIN 55,212-2 challenge by Western blot analysis. The class given is cell-based. The essentials:
as §1

In data set [16] the test system is Mus musculus. The experiment in a line: Reduction of food intake in fasted C57Bl6/J mouse at 10 to 20 mg/kg, ip administered 15 mins prior to food presentation measured for 2 hrs. In kind it is functional, organism-based. The essentials:
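C57Bl6/J mice (20-25 g), housed singly on a reverse light-dark cycle and fasted 18 h. Dosed ip at 10 and 20 mg/kg in saline with Tween 80 and ethanol (each 2.5 wt%). Weighed food presented 15 min later; intake followed over 3 h. Mean ± SEM; two-way ANOVA with Bonferroni post hoc versus vehicle.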

Active and inactive are the calls of the source. The calls are words filed in the database; no cut-off is given here.

On to `Cc1c(C(NN2CCCCC2)C(F)(F)F)nn(-c2ccc(Cl)cc2Cl)c1-c1ccc(Cl)cc1` (racemic), for which, in the data set filed under Mus musculus [1], the Ratio Ki is below 0.057. For the same compound, in data set [2], the result was Active. For the same compound, the result in data set [3] was inactive. The Ki (in general, a dissociation constant, usually derived from enzyme kinetics or from competition with a known ligand) at Cannabinoid receptor 1 is 287 nM; on Cannabinoid receptor 2 it was above 5000 nM. In [4], the Intrinsic activity result is “inactive”. For the same compound, the inhibition entry in data set [5] was “Active”.

On to `Cc1c(C(=O)NN2CCCCC2)nn(-c2ccc(Cl)cc2Cl)c1-c1ccc(Cl)cc1` [RIMONABANT], for which the result with Mus musculus [6] and in the data set on Mus musculus [10] was Active. Moreover, the Activity entry with Mus musculus [7] and with Mus musculus [9] was “Toxic” each time. In addition, the result in data set [3] was inactive. Also, the inhibition entry in [8] is “Active”.

For the compound `Cc1c(C(O)CC2CCCCC2)nn(-c2ccc(Cl)cc2Cl)c1-c1ccc(Cl)cc1` (racemic), the outcome (in data set [2]; in the data set with Mus musculus [12]) was Active. For the same compound, in [3], the outcome was inactive. In addition, the Intrinsic activity result in [11] and in data set [4] was “inactive” each time. At Cannabinoid receptor 2, the affinity, expressed as Ki, was 4200 nM. For the same compound, the inhibition entry in data set [5] is “Active”.

Regarding `Cc1c(/C(F)=C\C2CCCCC2)nn(-c2ccc(Cl)cc2Cl)c1-c1ccc(Cl)cc1`, the Ratio Ki in the data set filed under Mus musculus [1] worked out at 0.103. Further, the result in [2] was Active. For the same compound, the Ki on Cannabinoid receptor 1 came out at 412 nM; on Cannabinoid receptor 2, 4000 nM. In addition, the Intrinsic activity result in [4] was “inactive”.

`Cc1c(/C(F)=C/C2CCCCC2)nn(-c2ccc(Cl)cc2Cl)c1-c1ccc(Cl)cc1`: the Activity result in the data set with Mus musculus [13] is on record as “Non-toxic”. Also, the Ratio Ki in the data set filed under Mus musculus [1] is 0.013. The outcome (in [2]; in the data set on Mus musculus [14]) was Active. In [3], the outcome was inactive. In addition, the Intrinsic activity result in data set [11] and in [4] was “inactive” throughout. In addition, the figures for the Ki on Cannabinoid receptor 1 and at Cannabinoid receptor 2 were 25.8 nM and 1950 nM, respectively. The inhibition result in [15] is “Active”.

As for `Cc1c(C(=O)CC2CCCCC2)nn(-c2ccc(Cl)cc2Cl)c1-c1ccc(Cl)cc1`, the Ratio Ki in the data set listed under Mus musculus [1] came to 0.021. The result (in data set [2]; with Mus musculus [12]) was Active. Moreover, the outcome in data set [3] was inactive. In addition, the Intrinsic activity result in data set [11] was “inactive”. Also, the Ki was found to be 46.1 nM at Cannabinoid receptor 1 and 2230 nM on Cannabinoid receptor 2. In addition, the inhibition result in data set [15] was “Active”.

In the case of `Cc1c(/C=C/C2CCCCC2)nn(-c2ccc(Cl)cc2Cl)c1-c1ccc(Cl)cc1`, the result (in the data set on Mus musculus [16]; in data set [2]) was Active. Besides, the Ratio Ki in the data set listed under Mus musculus [1] came to 0.003. Besides, the result in data set [3] was inactive. Moreover, the inhibition constant Ki on Cannabinoid receptor 1 was determined as 11.2 nM; on Cannabinoid receptor 2 it was 3800 nM. The Intrinsic activity result in data set [4] is “inactive”. Moreover, the inhibition entry in data set [15] is “Active”.

These data come from ChEMBL document CHEMBL2331495, “Novel pyrazole derivatives as neutral CB₁ antagonists with significant activity towards food intake” (Eur J Med Chem, 2013).
